Test [1] has as its system MCF7. In words: Growth inhibition of human MCF7 cells after 48 hrs by MTT assay. It counts as functional, cell-based. The method, boiled down: (§1)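 Cells from ECACC are kept in RPMI-1640 with 10% FCS and 1% penicillin at 37 °C in 5% CO2. They are seeded at 3×10^3 cells/well and dosed after 24 h from filter-sterilized DMSO stocks, then treated for 48 h. MTT (2.5 mg/mL in PBS) is added, formazan is dissolved in DMSO, and A570 is read. Viability is given as % of untreated.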

The subject of test [2] is A549. The experiment in a line: Growth inhibition of human A549 cells at 50 uM after 48 hrs by MTT assay. The test is classed as functional. The settings on record: A549, 48 h, read-out: GI. An outline of the steps: as §1
The test system of test [3] is PC-3. In words: Growth inhibition of human PC3 cells at 50 uM after 48 hrs by MTT assay. It counts as functional. Particulars: PC-3, 48 h, read-out: GI. The method, boiled down:
as §1
For orientation: Tetrazolium assays rely on reduction of a dye to a coloured formazan, in cell work by metabolically active cells.

For test [4], the system named is A549. The experiment in a line: Growth inhibition of human A549 cells at 10 uM after 48 hrs by MTT assay. The test is classed as functional. The settings on record: A549, 48 h, read-out: GI. An outline of the steps: as §1
Test [5] relates to PC-3. In words: Growth inhibition of human PC3 cells at 10 uM after 48 hrs by MTT assay. It counts as functional. The settings on record: PC-3, 48 h, read-out: GI. The method, boiled down:
as §1

Test [6] concerns MCF7. The experiment in a line: Growth inhibition of human MCF7 cells at 10 uM after 48 hrs by MTT assay. It counts as functional. Particulars: MCF7, 48 h, read-out: GI. The method, boiled down:
as §1

Test [7] concerns HCT-116. The experiment in a line: Growth inhibition of human HCT116 cells after 48 hrs by MTT assay. It counts as functional, cell-based. The method, boiled down:
as §1

For test [8], the system named is HCT-116. The experiment in a line: Growth inhibition of human HCT116 cells at 50 uM after 48 hrs by MTT assay. The settings on record: HCT-116, 48 h, read-out: GI. The test is classed as functional. An outline of the steps:
as §1

Test [9] deals with Candida albicans. In words: Antifungal activity against Candida albicans MTCC 227 after 48 hrs by tube dilution method. It counts as functional.
Test [10] has as its system Aspergillus niger. In words: Antifungal activity against Aspergillus niger MTCC 8184 after 7 days by tube dilution method. It counts as functional. An outline of the steps: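 Tube (serial) dilution MIC in Sabouraud dextrose broth I.P., 25 °C for 7 days. Results are recorded as MIC and reported as pMIC in mM.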
The subject of test [11] is Staphylococcus aureus. In words: Antibacterial activity against Staphylococcus aureus MTCC 2901 after 24 hrs by tube dilution method. It counts as functional.
Test [12] relates to A549. In words: Growth inhibition of human A549 cells after 48 hrs by MTT assay. It counts as functional, cell-based. The method, boiled down:
as §1

Test [13] deals with Escherichia coli. The experiment in a line: Antibacterial activity against Escherichia coli MTCC 1652 after 24 hrs by tube dilution method. It counts as functional.
The test system of test [14] is Bacillus subtilis. In words: Antibacterial activity against Bacillus subtilis MTCC 2063 after 24 hrs by tube dilution method. It counts as functional.
Test [15] deals with HCT-116. In words: Growth inhibition of human HCT116 cells at 10 uM after 48 hrs by MTT assay. The test is classed as functional. Particulars: HCT-116, 48 h, read-out: GI. The method, boiled down: as §1
Test [16] relates to MCF7. The experiment in a line: Growth inhibition of human MCF7 cells at 50 uM after 48 hrs by MTT assay. The test is classed as functional. Particulars: MCF7, 48 h, read-out: GI. An outline of the steps: as §1
For test [17], the system named is PC-3. In words: Growth inhibition of human PC3 cells at 1 uM after 48 hrs by MTT assay. It counts as functional. The settings on record: PC-3, 48 h, read-out: GI. The method, boiled down: as §1
For test [18], the system named is MCF7. In words: Growth inhibition of human MCF7 cells at 1 uM after 48 hrs by MTT assay. It counts as functional. The settings on record: MCF7, 48 h, read-out: GI. An outline of the steps:
as §1

The test system of test [19] is A549. The experiment in a line: Growth inhibition of human A549 cells at 1 uM after 48 hrs by MTT assay. The test is classed as functional. The settings on record: A549, 48 h, read-out: GI. The method, boiled down:
as §1

Test [20] has as its system A549. The experiment in a line: Growth inhibition of human A549 cells at 20 uM after 48 hrs by MTT assay. The test is classed as functional. The settings on record: A549, 48 h, read-out: GI. An outline of the steps:
(§2)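 Cells from ECACC, grown in RPMI-1640 with 10% FCS and 1% penicillin, 37 °C, 5% CO2. Seeded at 3×10^3 cells/well in 100 µL medium. Compounds added 24 h later from filter-sterilized DMSO stocks. MTT (2.5 mg/mL in PBS, 20 µL) added, then at least 4 h incubation. Formazan dissolved in DMSO after 48 h treatment, absorbance read at 570 nm. Results given as % viable cells versus untreated.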

Test [21] has as its system HCT-116. In words: Growth inhibition of human HCT116 cells at 20 uM after 48 hrs by MTT assay. The test is classed as functional. Particulars: HCT-116, 48 h, read-out: GI. An outline of the steps: as §2

Each structure is given as a SMILES string.

Regarding `Fc1ccc(C2=NC(c3ccccc3)c3c(ccc4ccccc34)O2)cc1` (stereo not drawn), the “growth inhibition (GI)” value in test [1], in test [7] and in test [12] was “Dose-dependent effect” throughout. In addition, the inhibition of growth at 50 µM in [2] is 50%; in test [3], 39%; in test [8], 56%; in test [16], 51%. The inhibition of growth at 10 µM in test [4] stood at 18%; in test [5] it was 14%; in [6] it was 29%; in test [15], 12%. Besides, the “-logMIC” value was 1.75 in test [9]; 1.45 in test [10]; 1.75 in [11]; 2.35 in [13]; 2.05 in test [14].
Consider `CO[C@@]12[C@H](COC(N)=O)C3=C(C(=O)C(C)=C(N)C3=O)N1C[C@@H]1N[C@@H]12` [MITOMYCIN], for which the inhibition of growth at 1 µM in [17] came to 70%; in [18], 82%; in [19], 70%.
Regarding `O=c1[nH]cc(F)c(=O)[nH]1` [FLUOROURACIL], the inhibition of growth at 20 µM is 79% in test [20] and 78% in test [21].
In the case of `Brc1ccc(C2=NC(c3ccccc3)c3c(ccc4ccccc34)O2)cc1` (stereo not drawn), the inhibition of growth at 50 µM in [2] stood at 40%; in test [3], 11%; in test [8], 29%; in test [16], 39%. Moreover, the inhibition of growth at 10 µM in test [4] was 23%; in test [5], 4%; in [6] it was 27%; in test [15], 6%. For the same compound, the “-logMIC” value in test [9] is given as 1.82; in test [10], 1.52; in [11] it was 1.52; in test [13], 1.52; in test [14], 1.82.
`Cc1ccc(C2=NC(c3ccccc3)c3c(ccc4ccccc34)O2)cc1` (stereo not drawn): the inhibition of growth at 50 µM amounted to 43% in test [2], 20% in test [3], 38% in test [8] and 46% in [16]. Besides, the inhibition of growth at 10 µM in test [4] was 19%; in [5], 14%; in test [6], 36%; in test [15], 8%. The “-logMIC” value in test [9] came out at 1.75; in test [10] it was 1.45; in test [11] it was 1.75; in [13], 2.05; in test [14], 1.45.
For `Fc1ccc(C2=NC(c3ccc(F)cc3)c3c(ccc4ccccc34)O2)cc1` (stereo not drawn), the “growth inhibition (GI)” value in test [1], in test [7] and in [12] was “Dose-dependent effect” throughout. Besides, the inhibition of growth at 50 µM in [2] amounted to 50%; in test [3], 29%; in test [8], 51%; in test [16], 50%. Also, the inhibition of growth at 10 µM in test [4] came to 20%; in [5], 22%; in [6], 36%; in test [15] it was 5%. The “-logMIC” value in test [9] worked out at 1.77; in test [10] it was 1.47; in test [11], 2.07; in [13], 1.47; in test [14], 1.77.

The record behind these values is ChEMBL document CHEMBL2086288, “Synthesis, antimicrobial and cytotoxicity study of 1,3-disubstituted-1H-naphtho[1,2-e][1,3]oxazines” (2012).
